MT1-MMP txn act – MT1-MMP promoter transcription activation. HT1080 MT1-MMP promoter luciferase reporter, luminescence, overnight; active compounds read high. activation factor at 10 µM. 86,000 tested, 0.16% active. AID 750;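 active = activation factor of at least 2 for MT1-MMP transcription at 10 µM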
H69AR growth 86K – growth inhibitors of human H69AR lung tumor cells. viability, % at 10 µM. H69AR lung tumor viability, ATP luminescence, 72 h; active compounds read low. 85,000 tested, 6% active. AID 598;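 active = viability at or below 40%; inactive = viability above 40%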;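 also: multidrug resistant small cell line overexpressing MRP-1 efflux transporter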
Pyk2 oligo antag – Pyk2 (human) oligomerization antagonism; 99,000 tested, 0.83% active; AID 1347419; z-score (the deposit names both 25 µM and 10 µM); Q293 cells, Pyk2 FERM NanoBiT luminescence; active compounds read low;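 active = Z-score of -3 or lower, scaled per plate to the spread of control and sample wells; inactive = z-score above -3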;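 also: negative z-score means lost luminescence so less FERM oligomerization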
HUVEC prolif 384 – inhibitors of human endothelial cell proliferation; viability, % at 10 µM (by protocol); 86,000 tested, 1.1% active; HUVEC proliferation, CellTiter-Glo luminescence, 72 h; active compounds read low; AID 648;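 active = viability at or below 30%; inactive = viability above 30%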
Lung fibro prol – blocks proliferation of human lung fibroblasts | LL 47 human lung fibroblast viability, ATP luminescence; active compounds read low | viability, % at 10 µM | 85,000 tested, 1.1% active | AID 719;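 active = viability at or below 50% in the single dose screen; inactive = viability above 50%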;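 also: compound exposure lasted 72 h before the ATP readout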
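Test system: LL 47 human lung fibroblasts / Quantity: 1,150 cells in each well / Medium: IMEM growth medium with 15% fetal bovine serum / Incubation: 72 h compound exposure at 37 °C after overnight plating / Detection: CellTiter-Glo luminescence measuring cellular ATP / Read-out: % viability versus median cells-only luminescence / Benchmarks: cell-only wells, no compound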
Jurkat tox 60K – cytotoxic compounds reducing Jurkat cell viability; Jurkat E6.1 viability, ATP luminescence, 48 h; inhibition, % at 4 µM; 56,000 tested, 1.2% active;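 active = inhibition above the mean inhibition of all tested compounds plus 3 SD, cut at about 28% in these data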
Each line names hits and unclear results; the compound was inactive in the other large screens. The list is not random: actives were taken first. Their share in the collection is about 5.9%.

Cc1nc2c(sc3nc4c(cc32)COC(C)(C)C4)c(=O)n1CC(=O)NCc1ccco1	H69AR growth 86K 24 (no result: Jurkat tox 60K)
CCOC(=O)c1c(COc2ccccc2)oc2ccc(O)cc12	Jurkat tox 60K 45.3 (no result: Pyk2 oligo antag)
COc1ccc(-c2nc(C#N)c(NCc3ccc(C)cc3)o2)cc1OC	none
O=C(CCc1ccccc1)Nc1cc(Cl)ccc1O	none (no result: MT1-MMP txn act, Jurkat tox 60K)
Cc1cccc(C)c1NC1=NC(=S)N(c2ccccc2)C12CCOC(C)(C)C2 (centres undefined)	H69AR growth 86K 34 (no result: Jurkat tox 60K)
Cn1c(-c2ccc3c(c2)OCO3)cnc1N	none
CCOC(=O)c1c(C(C)(C)C)oc2ccc(O)cc12	H69AR growth 86K 29.9 (no result: Jurkat tox 60K)
CC1=C(CC/C(C)=N/NC(N)=S)C(C)(C)CCC1	none (no result: Jurkat tox 60K)
Cc1ccc2c(C)nc(Nc3nc(CSc4nnnn4-c4ccccc4)cc(=O)[nH]3)nc2c1	H69AR growth 86K 34.7
O=C(Oc1c(CN2CCOCC2)cc(Cl)c2cccnc12)c1ccc(F)cc1	Lung fibro prol 4.5
Cc1ccc(C(=O)N2CCOCC2)cc1S(=O)(=O)Nc1cccc(C)c1C	none
Cc1ccc(Cn2nnc3c(=O)[nH]c(C4CCN(S(=O)(=O)c5cc(C)ccc5C)CC4)nc32)cc1	H69AR growth 86K 32
Cc1ccc(C(=O)Nc2nc3ccc(S(C)(=O)=O)cc3s2)o1	H69AR growth 86K 29 (no result: Jurkat tox 60K)
CCOC(=O)c1ccc2nc(NC(=O)c3cccs3)sc2c1	H69AR growth 86K 38 (no result: Jurkat tox 60K)
Fc1ccc(/C=C2\CCCC3=C2Nc2ncnn2C3c2ccc(F)cc2)cc1 (centres undefined)	H69AR growth 86K 22 (no result: Jurkat tox 60K)
CCC1=C2CC[C@H]3C(=O)N(c4ccccc4)C(=O)[C@H]3[C@H]2[C@@]2(Cc3ccccc3)C(=O)N(CC(=O)OC)C(=O)N2C1=O	none (no result: H69AR growth 86K, Pyk2 oligo antag, HUVEC prolif 384, Lung fibro prol, Jurkat tox 60K)
CCOC(=O)c1sc(NC(=O)c2ccccc2)cc1C	none (no result: MT1-MMP txn act, H69AR growth 86K, HUVEC prolif 384, Lung fibro prol, Jurkat tox 60K)
CC(=O)c1c(C)[nH]c(C(=O)OC2CCCCC2=O)c1C (centres undefined)	none
O=C(Nc1ccccc1N1CCN(C(=O)c2ccc(Cl)cc2)CC1)c1ccc2c(c1)OCO2	Pyk2 oligo antag -3.17
CC(C)CC1(C(=O)NCc2cc(F)cc(C(F)(F)F)c2)C=CCN1C(=O)c1ccccc1 (centres undefined)	none (no result: H69AR growth 86K, Pyk2 oligo antag, HUVEC prolif 384, Lung fibro prol, Jurkat tox 60K)
CCCNc1nc(Nc2ccc(C)cc2)nc(N2CCCC2)n1	H69AR growth 86K 35 (no result: Jurkat tox 60K)
Clc1ccsc1-c1csc(-c2cccnc2)n1	H69AR growth 86K 17 (no result: Jurkat tox 60K)
CCOc1cc2c3c(c1)C1(C(=O)N3C(C)(C)C=C2C)C(C#N)=C(N)Oc2cc(O)ccc21 (centres undefined)	H69AR growth 86K 33
NC(=O)c1ccc(Br)c(S(=O)(=O)N2CCCCC2)c1	none
Cc1cccc(N2CCN(C(=O)c3ccc4nc(-c5ccco5)c(-c5ccco5)nc4c3)CC2C)c1 (centres undefined)	HUVEC prolif 384 23 (no result: Jurkat tox 60K)
CCOC(=O)C1=C(C)N(C)C(=O)NC1c1c(C)nn(-c2ccc(C)cc2)c1Cl (centres undefined)	H69AR growth 86K 31 (no result: Jurkat tox 60K)
CCn1c(=O)cc(C(=O)OC)sc1=Nc1ccc(F)c(F)c1	H69AR growth 86K 0.7, Lung fibro prol 16 (no result: Pyk2 oligo antag)
CCC1=C(OC(=O)N(CC)CC)N2C(=O)OC(=NCC3CC3)[C@]2(Cc2ccccc2)[C@H]2C1=CC[C@H]1C(=O)N(c3ccccc3)C(=O)[C@H]12	none (no result: H69AR growth 86K, Pyk2 oligo antag, HUVEC prolif 384, Lung fibro prol, Jurkat tox 60K)
Brc1ccc(-c2nc3ncccn3c2NC2CCCCC2)o1	none (no result: Jurkat tox 60K)
CCCOc1ccc2ccccc2c1/C=N/n1c(C)nnc1-n1nc(C)cc1C	H69AR growth 86K 24, Jurkat tox 60K 82
Cn1c(=O)c2ncn(CC(=O)Nc3ccc(N4CCOCC4)cc3)c2n(C)c1=O	none (no result: MT1-MMP txn act, H69AR growth 86K, HUVEC prolif 384, Lung fibro prol, Jurkat tox 60K)
COc1cc(C2Sc3ccccc3NC3=C2C(=O)OC3)cc(OC)c1OC (centres undefined)	H69AR growth 86K 14 (no result: Jurkat tox 60K)
CC(C)c1ccccc1NC(=O)c1cccc(NC(=O)c2ccccc2)c1	none (no result: Jurkat tox 60K)
Cn1c(Oc2ccc3c(c2)OCO3)nc2c1c(=O)n(Cc1ccccc1)c(=O)n2C	none (no result: Jurkat tox 60K)
CCc1nnc(NC(=O)C2Cc3ccccc3CN2S(=O)(=O)c2cccs2)s1 (centres undefined)	none
O=C(c1ccco1)N1CCN(c2nc(C3CC3)nc3c2nnn3Cc2ccccc2Cl)CC1	none (no result: Jurkat tox 60K)
CCCNc1nc2c(c(=O)n(C)c(=O)n2C)n1Cc1cccc(C)c1	Jurkat tox 60K 59.1
OC1CCN(c2c3c(nc4cc(-c5ccc(F)cc5)nn24)CCC3)CC1	none (no result: Jurkat tox 60K)
CCCC(=O)Nc1cc(C)c2c(=O)oc3ccccc3c2n1	none (no result: MT1-MMP txn act, H69AR growth 86K, Pyk2 oligo antag, HUVEC prolif 384, Lung fibro prol)
CCCCCNc1nc(N2CCCC2)c2c(c1C#N)CCN(C)C2	H69AR growth 86K 2.1, HUVEC prolif 384 4.9, Lung fibro prol 39 (no result: Jurkat tox 60K)
Cc1cccc(-c2cc3nc4c(c(N5CCC6(CC5)OCCO6)n3n2)CCCC4)c1	H69AR growth 86K 31

Compound activity (PubChem)
